Bioassay records from PubChem.
The entries come from a sample that favours hits as a whole.
Insulin prom act: TRM-6 insulin promoter activation | TRM-6 cells (human fetal islet line), insulin promoter eGFP reporter, imaging; plate-scaled: unstimulated 0, stimulated control 100 | activation, % at 2 µM | 0.81% of 130,000 active;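 active means activation at 2 µM above a set limit, confirmed on inspection of the cell images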;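 further: share of cells whose green reporter signal exceeds an intensity cutoff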
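Assay system: TRM-6 human fetal islet cells, insulin promoter–eGFP reporter; Also added: 0.75 µM tamoxifen as reporter inducer; Schedule: 15 h tamoxifen pre-treatment, 48 h compound treatment at 37 °C; Signal: fixed-cell fluorescence microscopy, eGFP plus Hoechst; Read-out: percent activation from GFP-positive cell fraction; Control set: stimulated and unstimulated wells.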
The depositor's hits bear a star; [ ] = remark or other dose.

SMILES	Insulin prom act
COCCn1c(C)cc(C(=O)CSc2nc3ccccc3s2)c1C	0
Cc1ccc(C2C(C#N)=C(N)SC(N)=C2C#N)c(C)c1	-4
COc1ccc(-c2nsc(SCC(=O)Nc3cc(C)on3)n2)cc1	2
N#CCCN(Cc1cccnc1)C(=S)Nc1ccc(OC(F)F)cc1	109
COC(=O)c1ccccc1OCCCN(C)C	-10
CCOC(=O)C(C)Sc1ncc(-c2ccccc2)cn1 (configuration not stated)	0
COc1cc(-c2nc(CN3CCN(CC(C)C)C(=O)[C@@H]3C)c(C)o2)ccc1F	270*
Cc1ccc(C(=O)COC(=O)CCc2nc3ccccc3[nH]c2=O)cc1C	0
C#CCn1c(S(=O)(=O)Cc2ccc(OC)cc2)nc(-c2ccccc2)c1-c1ccccc1	0
COC(=O)c1ccc(-c2ccco2)n1Cc1nc(-c2ccc(OC)c(OC)c2)oc1C	0
C=CCc1cccc(CNc2nc3ccccc3n2CCN2CCOCC2)c1O	169
CN1CCN(S(=O)(=O)c2ccc(Oc3ccc(F)c(Cl)c3)nc2)CC1	-5
CC(=O)Nc1cccc(OCC(O)Cn2cnc3ccccc32)c1 (configuration not stated)	9
Cc1ccc(C2C3CSCC=C3C(C#N)=C(N)C2(C#N)C#N)cc1 (configuration not stated)	-4
O=C(c1cccnc1)N1CCN(C(=O)c2cccs2)CC1	456*
COc1ccc(/C(N)=N/OC(=O)Oc2ccccc2)cc1OC	-2
COc1ccc(CCNC(=O)CCc2ccc(S(=O)(=O)NC(C)C)cc2)cc1	-71
O=C(CSc1nc2ccccc2s1)Nc1nccs1	-3
Cc1ccc(NC(=O)CSc2ncc3ccccn23)cc1C	0
O=C(CS(=O)CC(=O)N(CC(=O)NC1CCCC1)c1ccc2c(c1)OCCO2)Nc1ccc(F)cc1 (configuration not stated)	-2
CCOC(=O)c1c(C)oc2ccc(OC(=O)c3cccs3)cc12	7
CCSc1nnc(-c2cc(Br)ccc2N=Cc2c(C)[nH]n(-c3ccccc3)c2=O)c(=O)[nH]1	356*
Cc1cc(N2C(=O)C=CC2=O)c([N+](=O)[O-])cc1C	163
Clc1ccc(Cc2ccc(SCc3ccccc3)nn2)c(Cl)c1	-3
Cc1ncsc1CCOC(=O)C1C2CC3CC(C2)CC1C3 (configuration not stated)	2
SMILES	Insulin prom act
CN=C1NN=C(c2cc(C)n(-c3ccc(Cl)cc3)c2C)CS1	8
CCCC(=O)C1=C(O)C(C(=O)OC)C(C)(C)CC1=NC(C)C (configuration not stated)	480*
Cc1ncoc1C(=O)Nc1nccs1	7
C=CCOc1c(Br)cc(/C=N/Nc2ccc(C(=O)O)cc2)cc1OCC	107
CCCN(CCC)S(=O)(=O)c1ccc(C(=O)NNc2nc(-c3ccccc3)c3cc(Br)ccc3n2)cc1	0
Cc1cc(=O)[nH]c(-c2cccnc2)n1	7
Cc1sc2ccccc2[n+]1CCC(C)S(=O)(=O)[O-] (configuration not stated)	9
CCOCCCNC(=O)CN1C(=O)/C(=C/c2ccccc2)Sc2ccccc21	313*
CC(C)(C)NC(=O)c1ccncc1	10
COC(CNc1ncnc2c1cnn2C)OC	0
O=C(O)c1ccc(NC(=O)C2(c3ccccc3)CCOCC2)cc1	494*
COCCNC(=O)CN(C(=O)c1ccc(N2CCCC2)nc1)c1ccccc1	773*
Cn1c(=N)n(CC(=O)O)c2ccccc21	0
CCN(CC)S(=O)(=O)c1ccc(F)cc1	190
CCC(C)NC(=O)c1cc(C)no1 (configuration not stated)	121*
Cc1cc2cc3c(cc2nc1SCC(=O)Nc1ccccc1)CCC3	7
CCOC(=O)C(=O)Nc1cc(Cl)ccc1C	-4
O=C(Nc1ccc(F)c(F)c1)c1ccco1	-7
COc1ccc(/C(N)=N/OC(=O)Cc2ccc(OC)c(OC)c2)cc1	210*
CCN(CC)c1ccc(C2NC(=O)NC(C)=C2C(=O)Nc2ccccc2)cc1 (configuration not stated)	109
COc1cccc(/C=N/NC(=O)CO/N=C(\C)c2cccs2)c1OC	86*
COc1ccc(-c2nn(C)c(=O)c3ccccc23)cc1NC(=O)Cn1nc(-c2ccccc2)c2ccccc2c1=O	-3
CS(=O)(=O)NCCn1ccc2ccccc21	146
O=C1C2C3C=CC(C3)C2C(=O)N1/N=C/c1cn(Cc2ccccc2)c2ccccc12 (configuration not stated)	-5
COc1ccc(OC)c2sc(N(CCN(C)C)C(=O)c3cc(Cl)sc3Cl)nc12	283*
SMILES	Insulin prom act
CC(C)Cc1ccc(C(C)NC(=O)c2ccc(=O)[nH]c2)cc1 (configuration not stated)	350*
CCCCC(C(=O)NC1CCCC1)N(Cc1ccco1)C(=O)Cn1nnc(-c2ccc(F)cc2)n1 (configuration not stated)	0
Cc1cc(NC(=O)c2cnn3c(C(F)(F)F)cc(-c4ccccc4)nc23)no1	429*
O=[N+]([O-])/C=C/c1cn(Cc2ccc(Cl)cc2)c2ccccc12	-3
CCOc1cc(CNCCCN2CCOCC2)ccc1OCC(=O)NC(C)(C)C	-6
CCN(CC)c1ccc(NC(=O)c2ccc3c(c2)c(C)c(C)n3C)cc1	0
CCN(CC(=O)NC(=O)NC1CCCCC1)Cc1nc2ccccc2c(=O)[nH]1	3
Cc1nn(-c2ccccc2)cc1C(=S)Nc1ccccc1	-7
O=C(Nc1ccccc1C(F)(F)F)c1cc2ncc(CCCl)cn2n1	-7
Cc1ccc2c(c1)C1(OCCO1)C(=O)N2	-8
O=C(CCS(=O)(=O)Cc1ccccc1)Nc1nc2c(s1)CCCC2	10
Cc1ccc(C(=O)NCC(=O)N/N=C/c2cccs2)cc1[N+](=O)[O-]	0
O=C(CN1CCCc2ccccc21)NCc1ccc2c(c1)OCO2	-9
Clc1ccc(-c2noc(CCCOc3ccccc3)n2)cc1	8
CC#CC[N+](C)(C)CCCCCCCCCCCC	-100
c1ccc(-c2cc3n(c2)CCc2ccccc2-3)cc1	179
CCNC(=O)NC(=O)C(C)Sc1ccc2c(c1)OCCO2 (configuration not stated)	-3
COc1ccc(N2CCN(Cc3nc4ccccc4c(=O)[nH]3)CC2)cc1	579*
O=C(CSc1nc2ccccc2[nH]1)NCCc1ccc(Cl)cc1	4
COc1cccc(NC(=O)C2C3C=CC4(O3)C2C(=O)N(C2CC2)C4C(=O)NC2CCCCC2C)c1 (configuration not stated)	810*
CN1CC=C2C(C#N)=C(N)C(C#N)(C#N)[C@H](c3cccc(Cl)c3)C2C1 (some centres not stated)	7
S=C(NC1CCCCC1)N1CCN(C/C=C/c2ccccc2)CC1	-7
O=C(NC1CCCC1)c1cccc(NC(=O)c2ccco2)c1	231
Cn1nnnc1SCC(=O)NCc1ccccc1	-93
COC(=O)c1nn(-c2ccccc2)c(Cl)c1/C=N/OCc1ccc(Cl)cc1Cl	-7
SMILES	Insulin prom act
Cc1ccc(/C=C2\SC(=S)N(Cc3ccccc3)C2=O)o1	-10
O=C1C2CC=CCC2C(=O)N1c1ccc(NCCc2ccc(O)cc2)c([N+](=O)[O-])c1 (configuration not stated)	114
COc1cc(OC)cc(C(=O)N2CCC(N3CCCCCC3)CC2)c1	4
CC(C)C(c1nnnn1C1CCCCC1)N1CCN(c2ncccn2)CC1 (configuration not stated)	-3
CCOc1ccc(S(=O)(=O)NN)cc1	3
CCN(CC)CCNC(=O)C(=O)NCC1OCCN1S(=O)(=O)c1ccc2c(c1)OCCO2 (configuration not stated)	-9
COc1ccc(OC)c(/C=N/N(C)c2ccccc2)c1	132*
